Measured values reported in ChEMBL document CHEMBL1152606, “Thienylhalomethylketones: Irreversible glycogen synthase kinase 3 inhibitors as useful pharmacological tools” (Bioorg Med Chem, 2009).
The source made the active and inactive calls. No cut-off for these calls is given here.

Tests used:
[1] = target: T1, Glycogen synthase kinase-3 beta (Homo sapiens, UniProt P49841); test: Noncompetitive inhibition of GSK3-beta by double-reciprocal plotting in presence of increasing ATP
Procedure, shortened: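 Lineweaver-Burk analysis with ATP varied 6.5–100 µM and inhibitor 1–2 µM, GS-1 fixed at 15 µM; 20 min [γ-32P] incorporation into GS-1, V as pmol phosphate/20 min.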

[2] = target: T1, Glycogen synthase kinase-3 beta; test: Noncompetitive inhibition of GSK3-beta by double-reciprocal plotting in presence of 15 uM ATP
Procedure, shortened: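 Double-reciprocal kinetics: GS-1 varied 6.5–100 µM with inhibitor 1–2 µM at fixed 15 µM ATP; [γ-32P] filter assay, V as pmol phosphate/20 min; each point mean of three experiments.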

[3] = organism: Rattus norvegicus; test: Inhibition of rat CAM2 at 10 uM by liquid scintillation counting in presence of [33gammaP]ATP
Procedure, shortened: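 CaM kinase II from rat brain; [γ33-P]ATP plus autocamtide-2 (5 µM); staurosporine reference; labelled autocamtide-2 counted by liquid scintillation; compounds at 10 µM.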

[4] = target: Epidermal growth factor receptor (Homo sapiens) (UniProt P00533); test: Inhibition of EGFR in human A431 at 10 uM by liquid scintillation counting in presence of [33gammaP]ATP
Chain of Epidermal growth factor receptor (Homo sapiens) (P00533 whole entry): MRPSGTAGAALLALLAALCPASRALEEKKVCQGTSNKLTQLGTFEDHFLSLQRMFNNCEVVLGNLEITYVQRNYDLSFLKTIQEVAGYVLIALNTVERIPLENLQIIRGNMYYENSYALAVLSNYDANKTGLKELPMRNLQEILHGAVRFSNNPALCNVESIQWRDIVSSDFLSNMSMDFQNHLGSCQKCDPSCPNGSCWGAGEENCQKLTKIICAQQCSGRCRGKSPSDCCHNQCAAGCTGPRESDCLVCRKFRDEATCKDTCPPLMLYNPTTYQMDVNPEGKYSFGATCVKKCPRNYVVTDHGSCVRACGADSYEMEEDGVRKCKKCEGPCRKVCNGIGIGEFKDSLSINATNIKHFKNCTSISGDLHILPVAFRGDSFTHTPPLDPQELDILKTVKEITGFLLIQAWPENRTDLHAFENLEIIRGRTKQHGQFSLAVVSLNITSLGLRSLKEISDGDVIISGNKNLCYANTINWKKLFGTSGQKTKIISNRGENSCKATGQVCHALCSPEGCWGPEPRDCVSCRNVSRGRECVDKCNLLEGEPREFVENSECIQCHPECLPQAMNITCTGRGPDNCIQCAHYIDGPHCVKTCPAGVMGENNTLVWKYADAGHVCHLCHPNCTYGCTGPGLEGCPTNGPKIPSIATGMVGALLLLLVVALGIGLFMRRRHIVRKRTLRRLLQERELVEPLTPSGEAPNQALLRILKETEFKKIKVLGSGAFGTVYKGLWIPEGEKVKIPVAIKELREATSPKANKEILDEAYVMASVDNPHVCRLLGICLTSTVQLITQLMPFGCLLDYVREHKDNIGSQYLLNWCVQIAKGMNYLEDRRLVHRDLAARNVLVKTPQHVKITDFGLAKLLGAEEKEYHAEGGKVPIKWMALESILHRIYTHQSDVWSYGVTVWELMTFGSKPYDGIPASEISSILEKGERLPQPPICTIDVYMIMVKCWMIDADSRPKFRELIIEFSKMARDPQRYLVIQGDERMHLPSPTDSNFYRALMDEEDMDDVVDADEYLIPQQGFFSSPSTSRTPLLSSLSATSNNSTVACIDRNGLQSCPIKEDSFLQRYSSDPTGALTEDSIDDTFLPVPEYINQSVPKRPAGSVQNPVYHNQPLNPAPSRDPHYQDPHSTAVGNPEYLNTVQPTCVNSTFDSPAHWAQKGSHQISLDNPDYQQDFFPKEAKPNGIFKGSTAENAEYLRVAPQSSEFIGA
Procedure, shortened: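 EGFR kinase from A-431 cells; substrate [γ33-P]ATP plus poly GAT (0.48 mg/mL); PD 153035 reference; product measured by liquid scintillation; compounds at 10 µM.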

[5] = target: Insulin receptor (Homo sapiens) (UniProt P06213); test: Inhibition of human recombinant IR at 10 uM by liquid scintillation counting in presence of [33gammaP]ATP
Chain of Insulin receptor (Homo sapiens) (P06213 28-758 limits assumed): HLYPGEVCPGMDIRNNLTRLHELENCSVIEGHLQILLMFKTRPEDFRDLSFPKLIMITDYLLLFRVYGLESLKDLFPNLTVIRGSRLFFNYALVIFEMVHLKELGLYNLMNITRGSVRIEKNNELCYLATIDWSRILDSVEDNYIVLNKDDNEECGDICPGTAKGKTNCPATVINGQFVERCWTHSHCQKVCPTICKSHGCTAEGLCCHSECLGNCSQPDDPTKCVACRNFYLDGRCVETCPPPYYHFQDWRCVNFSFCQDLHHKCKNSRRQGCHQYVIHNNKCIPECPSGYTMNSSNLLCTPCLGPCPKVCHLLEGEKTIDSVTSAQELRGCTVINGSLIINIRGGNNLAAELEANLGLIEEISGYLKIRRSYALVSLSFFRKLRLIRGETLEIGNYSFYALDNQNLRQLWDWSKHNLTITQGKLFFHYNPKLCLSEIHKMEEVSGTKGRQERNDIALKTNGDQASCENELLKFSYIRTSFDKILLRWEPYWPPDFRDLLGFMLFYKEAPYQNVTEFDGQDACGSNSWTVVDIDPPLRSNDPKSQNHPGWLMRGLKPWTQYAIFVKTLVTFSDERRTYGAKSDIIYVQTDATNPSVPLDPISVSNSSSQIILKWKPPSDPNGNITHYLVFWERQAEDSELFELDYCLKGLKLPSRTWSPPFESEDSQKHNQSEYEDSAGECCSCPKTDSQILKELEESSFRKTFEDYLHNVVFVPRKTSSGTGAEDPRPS
Chain of Insulin receptor (Homo sapiens) (P06213 763-1382 limits assumed): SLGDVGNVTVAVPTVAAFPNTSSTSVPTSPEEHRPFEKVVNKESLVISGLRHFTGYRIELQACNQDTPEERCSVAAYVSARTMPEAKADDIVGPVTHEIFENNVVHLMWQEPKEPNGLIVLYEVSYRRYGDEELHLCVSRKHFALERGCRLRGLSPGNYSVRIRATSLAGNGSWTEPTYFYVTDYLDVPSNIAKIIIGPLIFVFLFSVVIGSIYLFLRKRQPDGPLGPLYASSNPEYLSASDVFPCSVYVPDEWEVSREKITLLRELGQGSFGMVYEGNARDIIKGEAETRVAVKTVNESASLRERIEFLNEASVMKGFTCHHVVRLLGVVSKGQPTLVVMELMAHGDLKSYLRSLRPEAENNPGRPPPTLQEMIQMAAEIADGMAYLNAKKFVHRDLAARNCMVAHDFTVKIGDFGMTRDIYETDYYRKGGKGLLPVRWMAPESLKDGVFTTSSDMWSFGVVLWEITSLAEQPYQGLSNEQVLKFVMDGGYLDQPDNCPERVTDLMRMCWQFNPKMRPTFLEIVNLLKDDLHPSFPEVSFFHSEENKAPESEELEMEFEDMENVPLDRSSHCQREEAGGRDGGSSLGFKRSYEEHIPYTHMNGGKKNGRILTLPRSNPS
Procedure, shortened: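 Human recombinant insulin receptor kinase; [γ33-P]ATP plus poly GT (0.03 mg/mL); staurosporine reference; liquid scintillation detection; 10 µM compound.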

[6] = organism: Rattus norvegicus; test: Inhibition of rat recombinant MAPK at 10 uM by liquid scintillation counting in presence of [33gammaP]ATP
Procedure, shortened: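 Rat recombinant ERK42 MAP kinase expressed in E. coli; [γ33-P]ATP with MBP (0.5 mg/mL); staurosporine reference; liquid scintillation read-out; 10 µM compound.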

[7] = target: Dual specificity mitogen-activated protein kinase kinase 1 (Oryctolagus cuniculus) (UniProt P29678); test: Inhibition of rabbit recombinant MEK1 expressed in Escherichia coli at 10 uM by liquid scintillation counting in presence of [33gammaP]ATP
Chain of Dual specificity mitogen-activated protein kinase kinase 1 (Oryctolagus cuniculus) (P29678 whole entry): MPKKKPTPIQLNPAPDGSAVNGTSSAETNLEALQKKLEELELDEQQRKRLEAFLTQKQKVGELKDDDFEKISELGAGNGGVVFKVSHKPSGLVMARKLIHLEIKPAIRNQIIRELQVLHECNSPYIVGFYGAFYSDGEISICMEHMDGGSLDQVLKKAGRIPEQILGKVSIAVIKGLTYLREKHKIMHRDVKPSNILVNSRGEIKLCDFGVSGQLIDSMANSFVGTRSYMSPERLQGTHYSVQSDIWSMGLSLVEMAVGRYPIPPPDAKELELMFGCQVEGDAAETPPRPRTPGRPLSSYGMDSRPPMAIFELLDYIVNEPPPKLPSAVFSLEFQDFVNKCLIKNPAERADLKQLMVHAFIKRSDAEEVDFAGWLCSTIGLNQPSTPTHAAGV
Procedure, shortened: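 Rabbit recombinant MEK1 from E. coli; ATP plus unactivated MAP kinase (0.01 mg/mL) as substrate; staurosporine reference; liquid scintillation detection; 10 µM.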

[8] = organism: Bos taurus; test: Inhibition of bovine thymus p56LCK at 10 uM by liquid scintillation counting in presence of [33gammaP]ATP
Procedure, shortened: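 p56lck from bovine thymus; [γ33-P]ATP with polyGT (0.5 mg/mL) substrate; staurosporine reference; liquid scintillation read-out; compounds tested at 10 µM.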

[9] = target: Proto-oncogene tyrosine-protein kinase Src (Homo sapiens) (UniProt P12931); test: Inhibition of Src at 10 uM
Chain of Proto-oncogene tyrosine-protein kinase Src (Homo sapiens) (P12931 2-536 limits assumed): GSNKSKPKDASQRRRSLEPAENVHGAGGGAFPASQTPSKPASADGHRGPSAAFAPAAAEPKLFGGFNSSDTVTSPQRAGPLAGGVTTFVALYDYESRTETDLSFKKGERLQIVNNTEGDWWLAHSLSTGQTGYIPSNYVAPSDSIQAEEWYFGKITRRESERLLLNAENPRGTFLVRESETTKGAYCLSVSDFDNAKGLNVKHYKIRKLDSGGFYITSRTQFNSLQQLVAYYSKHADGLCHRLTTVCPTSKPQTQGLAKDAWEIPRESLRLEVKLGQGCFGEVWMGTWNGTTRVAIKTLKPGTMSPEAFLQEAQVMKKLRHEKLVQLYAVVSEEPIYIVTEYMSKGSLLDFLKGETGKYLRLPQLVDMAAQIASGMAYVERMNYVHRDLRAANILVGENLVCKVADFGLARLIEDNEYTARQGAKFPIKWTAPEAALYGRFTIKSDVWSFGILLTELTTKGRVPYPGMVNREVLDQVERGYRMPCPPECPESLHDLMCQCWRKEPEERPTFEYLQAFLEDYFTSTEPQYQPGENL

[10] = target: D(2) dopamine receptor (Homo sapiens) (UniProt P14416); test: Displacement of [3H]spiperone from human recombinant dopamine D2 receptor expressed in CHO cells at 10 uM; type: cell-based
Chain of D(2) dopamine receptor (Homo sapiens) (P14416 whole entry): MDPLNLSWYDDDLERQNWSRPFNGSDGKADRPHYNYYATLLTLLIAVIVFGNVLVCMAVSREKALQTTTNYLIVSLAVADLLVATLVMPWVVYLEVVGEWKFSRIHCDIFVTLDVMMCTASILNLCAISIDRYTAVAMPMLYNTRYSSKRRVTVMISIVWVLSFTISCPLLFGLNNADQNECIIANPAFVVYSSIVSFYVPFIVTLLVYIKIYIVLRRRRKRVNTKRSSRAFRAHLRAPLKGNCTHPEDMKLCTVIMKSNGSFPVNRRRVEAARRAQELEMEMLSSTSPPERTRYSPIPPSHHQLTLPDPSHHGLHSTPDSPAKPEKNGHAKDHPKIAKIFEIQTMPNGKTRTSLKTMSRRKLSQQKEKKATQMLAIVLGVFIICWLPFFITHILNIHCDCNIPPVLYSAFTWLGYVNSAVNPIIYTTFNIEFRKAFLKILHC
Procedure, shortened: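 Human recombinant D2 receptor expressed in CHO cells; [3H]spiperone ligand at 0.3 nM; (+)-buctaclamol as reference compound.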

[11] = target: T2, Alpha-2A adrenergic receptor (Rattus norvegicus) (UniProt P22909); test: Displacement of [3H]RX821002 from alpha2 adrenoceptor in rat cerebral cortex at 10 uM; type: tissue-based
T2 sequence (whole entry): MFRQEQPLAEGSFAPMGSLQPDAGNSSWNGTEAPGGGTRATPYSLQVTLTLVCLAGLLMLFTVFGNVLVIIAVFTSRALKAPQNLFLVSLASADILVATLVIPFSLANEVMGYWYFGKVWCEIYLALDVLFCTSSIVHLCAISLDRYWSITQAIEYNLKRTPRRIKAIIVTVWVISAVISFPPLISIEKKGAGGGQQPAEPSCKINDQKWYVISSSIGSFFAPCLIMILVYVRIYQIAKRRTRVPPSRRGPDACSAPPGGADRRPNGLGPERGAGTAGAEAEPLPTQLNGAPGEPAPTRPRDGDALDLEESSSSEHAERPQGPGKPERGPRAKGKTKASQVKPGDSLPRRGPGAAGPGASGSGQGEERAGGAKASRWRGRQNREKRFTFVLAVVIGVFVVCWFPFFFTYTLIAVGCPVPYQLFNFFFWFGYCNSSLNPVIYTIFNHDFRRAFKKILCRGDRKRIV
Procedure, shortened: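 Rat cerebral cortex source; [3H]RX 821002 ligand at 0.5 nM; yohimbine as reference compound; non-selective alpha-2 site.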

[12] = target: D(3) dopamine receptor (Homo sapiens) (UniProt P35462); test: Displacement of [3H]spiperone from human recombinant dopamine D3 receptor expressed in CHO cells at 10 uM; type: cell-based
Chain of D(3) dopamine receptor (Homo sapiens) (P35462 whole entry): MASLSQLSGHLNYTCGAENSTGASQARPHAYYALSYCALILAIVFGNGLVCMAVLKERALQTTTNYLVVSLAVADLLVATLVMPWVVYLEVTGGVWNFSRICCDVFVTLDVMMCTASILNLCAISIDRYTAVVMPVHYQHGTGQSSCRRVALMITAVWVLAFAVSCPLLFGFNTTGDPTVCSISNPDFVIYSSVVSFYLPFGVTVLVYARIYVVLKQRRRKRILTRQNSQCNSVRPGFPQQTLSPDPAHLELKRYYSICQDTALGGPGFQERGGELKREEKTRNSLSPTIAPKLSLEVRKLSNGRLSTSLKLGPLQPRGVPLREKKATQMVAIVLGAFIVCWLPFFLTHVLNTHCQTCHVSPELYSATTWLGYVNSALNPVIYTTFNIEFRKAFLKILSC
Procedure, shortened: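 Human recombinant D3 receptor from CHO cells; [3H]spiperone 0.3 nM as ligand; (+)-buctaclamol reference compound.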

[13] = organism: Rattus norvegicus; test: Displacement of [3H]AMPA from AMPA receptor in rat cerebral cortex at 10 uM; type: tissue-based
[14] = target: Glutamate NMDA receptor (Rattus norvegicus) (UniProt P35439+Q00959+Q00960+Q00961+Q62645+Q8VHN2+Q9R1M7); test: Displacement of [3H]CGP39653 from NMDA receptor in rat cerebral cortex at 10 uM; type: tissue-based
[15] = Displacement of [3H]QNB from muscarinic receptor at 10 uM
[16] = organism: Rattus norvegicus; test: Displacement of [3H]cystisine from alpha-BGTX insensitive nicotinic acetylcholine receptor in rat cerebral cortex at 10 uM; type: tissue-based
[17] = organism: Rattus norvegicus; test: Displacement of [3H]cystisine from alpha-BGTX sensitive nicotinic acetylcholine receptor in rat cerebral cortex; type: tissue-based; set-up: concentration or dose not given beside the values; settings: concentration not given here
[18] = target: Glycogen synthase kinase-3 beta (Mus musculus) (UniProt Q9WV60); test: Inhibition of GSK-3-beta-mediated tau phosphorylation in mouse granule cerebellar neurons cells after 16 hrs by Western blot
Chain of Glycogen synthase kinase-3 beta (Mus musculus) (Q9WV60 whole entry, looked up): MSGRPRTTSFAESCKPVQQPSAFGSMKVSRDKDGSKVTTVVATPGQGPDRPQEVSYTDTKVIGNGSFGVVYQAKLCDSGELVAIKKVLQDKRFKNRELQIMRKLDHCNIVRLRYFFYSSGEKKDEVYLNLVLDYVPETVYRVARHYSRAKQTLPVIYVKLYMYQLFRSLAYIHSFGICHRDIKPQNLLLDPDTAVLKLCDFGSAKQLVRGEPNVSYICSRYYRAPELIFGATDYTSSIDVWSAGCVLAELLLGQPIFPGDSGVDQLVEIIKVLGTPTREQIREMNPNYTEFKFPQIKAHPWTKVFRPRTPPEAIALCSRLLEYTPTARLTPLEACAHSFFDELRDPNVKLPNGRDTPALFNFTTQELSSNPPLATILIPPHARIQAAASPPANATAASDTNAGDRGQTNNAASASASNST
Procedure, shortened: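 Cerebellar granule neurons from P6 mice, plated on poly-L-lysine and grown 48 h in serum-free neurobasal/B-27 with 12.5 mM KCl; compounds 0.5–25 µM; LiCl 10 mM positive control with excess myo-inositol; lysates blotted with PHF-1 and Tau-1, normalised to β-actin, densitometry; mean of three experiments, control = 100 r.u.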

[19] = tested on: N2a; test: Induction of neurite growth in mouse Neuro2a cells at 0.2 uM after 16 hrs by phase-contrast photography; type: functional, cell-based
Procedure, shortened: (§1)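 Neuro2A mouse neuroblastoma cells grown in DMEM with 10% heat-inactivated FCS, 2 mM glutamine and antibiotics; compounds added in serum-containing medium for 16 h; control received DMSO; neurite/cytoplasmic extensions scored by phase-contrast photography.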

[20] = target: Tyrosine-protein kinase ABL1 (Mus musculus) (UniProt P00520); test: Inhibition of mouse recombinant Abl expressed in Escherichia coli at 10 uM by fluorescence polarization
[21] = tested on: 5-HT (non-selective) serotonin receptor (Rattus norvegicus); test: Inhibition of [3H]serotonine binding to non-selective 5-HT serotoninergic receptor in rat cerebral cortex at 10 uM
[22] = target: T1, Glycogen synthase kinase-3 beta; test: Irreversible inhibition of GSK3-beta mediated phosphorylation measured after careful washes by liquid scintillation counting
Procedure, shortened: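 His-tagged recombinant GSK-3β immobilised on nickel agarose, incubated 20 min at 37 °C with inhibitor, 15 µM ATP, [γ-32P]ATP and GS-1 in Tris/MgCl2/EGTA/EDTA pH 7.5; gel pelleted, washed three times in Tris-MgCl2 buffer, then reassayed 15 min with fresh ATP/GS-1; P81 filter scintillation; activity relative to identically handled control.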

[23] = tested on: N2a; test: Induction of neurite growth in mouse Neuro2a cells at 2 uM after 16 hrs by phase-contrast photography; type: functional, cell-based; procedure, shortened: as §1

T1 sequence (P49841 whole entry, looked up): as the sequence (Q9WV60 whole entry, looked up) above, with P390T, A392T, T400A, A402T counted along it

Row | Compound | inhibition [1] | inhibition [2] | inhibition [3] [%] | inhibition [4] [%] | inhibition [5] [%] | inhibition [6] [%] | inhibition [7] [%] | inhibition [8] [%] | inhibition [9] [%] | inhibition [10] [%] | inhibition [11] [%] | inhibition [12] [%] | inhibition [13] [%] | inhibition [14] [%] | inhibition [15] [%] | inhibition [16] [%] | inhibition [17] [%] | Activity [18] | inhibition [20] [%] | inhibition [21] [%] | also measured
1 | O=C(CCl)c1csc(C(=O)CCl)c1 | Active | Active | 21 | 16 | 12 | < 10 | < 10 | 49 | 94 | < 10 | 10 | < 10 | 25 | < 10 | < 10 | < 10 | < 10 | Active | < 10 | < 10 | Activity [19]: Active
2 | O=C(CCl)c1c(Br)sc(Cl)c1Cl | Active | Active | < 10 | < 10 | < 10 | < 10 | < 10 | 33 | 26 | 31 | < 10 | < 10 | < 10 | 13 | < 10 | < 10 | < 10 | Active | < 10 | < 10 | Activity [22]: Active; Activity [23]: Active
3 | O=C(CCl)c1cc(Br)c(Br)s1 | – | – | < 10 | < 10 | < 10 | < 10 | < 10 | < 10 | 69 | < 10 | < 10 | < 10 | < 10 | < 10 | < 10 | < 10 | < 10 | – | < 10 | < 10 | Activity [22]: Active
